We go through 19 compounds from ChEMBL document CHEMBL2016482, “Synthesis and inhibitory effect of piperine derivates on monoamine oxidase” (Bioorg Med Chem Lett, 2012).

For data set [1], the target named is T1, Amine oxidase [flavin-containing] A (Rattus norvegicus, UniProt P21396).
T1 sequence (P21396 whole entry): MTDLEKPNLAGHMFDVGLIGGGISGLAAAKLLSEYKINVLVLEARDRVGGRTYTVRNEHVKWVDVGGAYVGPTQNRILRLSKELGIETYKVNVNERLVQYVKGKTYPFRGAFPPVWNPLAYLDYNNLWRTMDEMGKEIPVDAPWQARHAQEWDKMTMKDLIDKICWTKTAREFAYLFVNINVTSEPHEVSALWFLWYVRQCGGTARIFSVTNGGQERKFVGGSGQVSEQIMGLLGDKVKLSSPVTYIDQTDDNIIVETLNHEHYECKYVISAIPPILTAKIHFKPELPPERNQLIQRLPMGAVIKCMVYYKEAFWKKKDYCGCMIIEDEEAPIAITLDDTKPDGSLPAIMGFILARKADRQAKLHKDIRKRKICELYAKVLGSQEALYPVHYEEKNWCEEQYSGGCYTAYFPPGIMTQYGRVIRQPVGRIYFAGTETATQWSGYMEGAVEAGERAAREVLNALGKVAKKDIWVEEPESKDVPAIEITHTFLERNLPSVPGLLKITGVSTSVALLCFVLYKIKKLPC
The data set is described as follows: Inhibition of MAO-A in Sprague-Dawley rat brain homogenate using kynuramine as substrate preincubated for 10 mins measured by fluorimetric assay. Format: tissue-based. The method, boiled down:
(§1)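 Rat brain homogenate was the enzyme source, with protein measured by Bradford against a BSA standard. Fluorometric MAO assay used kynuramine substrate in the presence of isoform-specific inhibitors. Test inhibitor was preincubated with homogenate for 10 min. IC50 came from plots of % residual activity relative to enzyme treated identically without inhibitor.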

The target of data set [2] is T2, Amine oxidase [flavin-containing] B (Rattus norvegicus, UniProt P19643).
T2 sequence (P19643 whole entry): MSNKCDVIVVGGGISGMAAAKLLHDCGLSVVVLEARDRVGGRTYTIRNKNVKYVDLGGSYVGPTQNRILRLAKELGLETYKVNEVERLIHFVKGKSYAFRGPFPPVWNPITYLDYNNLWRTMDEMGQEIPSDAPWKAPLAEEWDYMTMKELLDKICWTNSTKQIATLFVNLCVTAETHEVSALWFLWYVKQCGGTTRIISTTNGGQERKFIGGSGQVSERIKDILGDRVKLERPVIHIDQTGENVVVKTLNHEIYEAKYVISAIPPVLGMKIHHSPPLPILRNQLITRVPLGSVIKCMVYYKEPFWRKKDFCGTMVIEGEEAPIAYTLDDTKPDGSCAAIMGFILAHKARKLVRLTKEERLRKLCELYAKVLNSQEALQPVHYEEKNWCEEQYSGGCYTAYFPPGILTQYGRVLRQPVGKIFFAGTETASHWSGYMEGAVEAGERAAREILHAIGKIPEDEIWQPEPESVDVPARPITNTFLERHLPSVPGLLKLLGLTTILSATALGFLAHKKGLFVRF
Nature of the data set: Inhibition of MAO-B in Sprague-Dawley rat brain homogenate using kynuramine as substrate preincubated for 10 mins measured by fluorimetric assay. The format is tissue-based. The method, boiled down:
as §1

The species named for another data set is Rattus norvegicus. The data set is described as follows: Selectivity ratio of IC50 for Sprague-Dawley rat MAO-A to IC50 for Sprague-Dawley rat MAO-B.
In data set [3] the target is T1, Amine oxidase [flavin-containing] A. Nature of the data set: Competitive inhibition of MAO-A in Sprague-Dawley rat brain homogenate by Lineweaver-Burk plot analysis. The format is tissue-based. The method, boiled down:
(§2)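 Kinetic mode of the same homogenate kynuramine fluorometric assay. Reciprocal MAO activity was plotted against reciprocal kynuramine concentration (Lineweaver–Burk), each at three inhibitor levels including zero, run separately for MAO-A and MAO-B.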

Data set [4] deals with T2, Amine oxidase [flavin-containing] B. Nature of the data set: Competitive inhibition of MAO-B in Sprague-Dawley rat brain homogenate by Lineweaver-Burk plot analysis. Format: tissue-based. The method, boiled down: as §2

Take `CCN(CC)C(=O)/C=C/C=C/c1ccc2c(c1)OCO2`: the IC50 stood at 3820 nM in data set [1] and 78 nM in data set [2]. In the data set filed under Rattus norvegicus, the Ratio IC50 turned out to be 49.
In the case of `C(/C=C/c1ccc2c(c1)OCO2)=C\CN1CCCCC1`, the IC50 in data set [1] and in data set [2] was above 100000 nM each time.
`O=C(O)/C=C/C=C/c1ccc2c(c1)OCO2` [PIPERIC ACID]: the IC50 came out at 18300 nM in data set [1] and 13600 nM in data set [2]. The Ratio IC50 in the data set filed under Rattus norvegicus was 1.35.
On the same counts, the results for `CC(=O)Oc1ccc(/C=C/C=C/C(=O)N2CCCCC2)cc1OC(C)=O` are 1280 nM, 750 nM and 1.71.
On the same counts, the results for `CCOC(=O)CCCCc1ccc2c(c1)OCO2` are 5570 nM, 1230 nM and 4.53.
For `O=C(C1C=CC(c2ccc3c(c2)OCO3)C(/C=C/c2ccc3c(c2)OCO3)C1C(=O)N1CCCCC1)N1CCCCC1` (stereo not drawn), the IC50 in data set [1] and in data set [2] was above 100000 nM throughout.
For the compound `O=C(/C=C/C=C/c1ccc(O)c(O)c1)N1CCCCC1`, the IC50 came out at 800 nM in data set [1] and 1570 nM in data set [2]. Further, in the data set listed under Rattus norvegicus, the Ratio IC50 was 0.51.
On the same counts, the results for `COC(=O)CCCCc1ccc2c(c1)OCO2` are 3170 nM, 1800 nM and 1.76.
Take `CCOC(=O)/C=C/C=C/c1ccc2c(c1)OCO2`: the IC50 in data set [1] stood at 7550 nM; in data set [2], 330 nM. In the data set filed under Rattus norvegicus, the Ratio IC50 amounted to 22.8.
As for `CN1CCN(C(=O)CCCCc2ccc3c(c2)OCO3)CC1`, the IC50 in data set [1] and in data set [2] was above 100000 nM each time.
For `O=C(CCCCc1ccc2c(c1)OCO2)N1CCCCC1` [TETRAHYDROPIPERINE], the figures for the IC50 in data set [1] and in data set [2] were above 100000 nM and 1970 nM, respectively.
On the same counts, the results for `CCCCNC(=O)/C=C/C=C/c1ccc2c(c1)OCO2` are above 100000 nM and 330 nM.
On to `CCN(CC)C(=O)CCCCc1ccc2c(c1)OCO2`, for which the IC50 came out at 5210 nM in data set [1] and 1750 nM in data set [2]. For the same compound, the Ratio IC50 in the data set filed under Rattus norvegicus came out at 2.98.
On to `CN1CCN(C(=O)/C=C/C=C/c2ccc3c(c2)OCO3)CC1`, for which the IC50 in data set [1] worked out at 2040 nM; in data set [2] it was 960 nM. Also, the Ratio IC50 in the data set listed under Rattus norvegicus stood at 2.12.
For `COC(=O)/C=C/C=C/c1ccc2c(c1)OCO2` [METHYL PIPERATE], in that order: 2740 nM, 230 nM and 11.9.
On the same counts, the results for `CCCCNC(=O)CCCCc1ccc2c(c1)OCO2` are 16100 nM, 3500 nM and 4.59.
`O=C(/C=C/C=C/c1ccc2c(c1)OCO2)N1CCCCC1` [PIPERINE]: the figures for the IC50 in data set [1] and in data set [2] were 404 nM and 260 nM, respectively. For the same compound, the Ratio IC50 in the data set filed under Rattus norvegicus amounted to 1.55.
With `CCCNC(=O)CCCCc1ccc2c(c1)OCO2`, the half-maximal inhibitory concentration (IC50) in data set [1] and in data set [2] was above 100000 nM each time.
Regarding `CCCNC(=O)/C=C/C=C/c1ccc2c(c1)OCO2`, the half-inhibitory concentration (IC50) was 3660 nM in data set [1] and 45 nM in data set [2]. For the same compound, the “inhibition (INH)” value in data set [3] and in data set [4] was “Active” each time. Moreover, the Ratio IC50 in the data set listed under Rattus norvegicus turned out to be 81.5.

By IC50 is commonly meant the concentration at which inhibition is half-maximal.
